Assay results as given in ChEMBL document CHEMBL1255499, “Recombinant phenotyping of cytomegalovirus UL97 kinase sequence variants for ganciclovir resistance” (Antimicrob Agents Chemother, 2010).

Key:
Human betaherpesvirus 5 [1] = experiment: Antiviral activity against Human cytomegalovirus T3264 expressing UL97 kinase G623S mutant gene infected in human foreskin fibroblast measured 6 days post infection by SEAP reporter gene assay; assay type: functional, organism-based; settings: Human betaherpesvirus 5, T3264, 144 h
Procedure, shortened: (§1)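 Ganciclovir SEAP yield reduction. Confluent HFF (2 × 10⁵ cells/well) infected with cell-free virus stock at MOI 0.02. Inoculum removed after 1.5 h and replaced with medium containing serial 2-fold GCV dilutions, top concentration 4 to 32 μM. Supernatant SEAP read by chemiluminescent substrate at day 6. EC₅₀ is the concentration giving 50% SEAP reduction; mean and SD of ≥7 determinations over ≥4 setup dates.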

Human betaherpesvirus 5 [2] = experiment: Antiviral activity against Human cytomegalovirus T3242 expressing UL97 kinase A478V mutant gene infected in human foreskin fibroblast measured 6 days post infection by SEAP reporter gene assay; settings: Human betaherpesvirus 5, T3242, 144 h
Human betaherpesvirus 5 [3] = experiment: Antiviral activity against Human cytomegalovirus T3259 expressing UL97 kinase C592G mutant gene infected in human foreskin fibroblast measured 6 days post infection by SEAP reporter gene assay; assay type: functional, organism-based; settings: Human betaherpesvirus 5, T3259, 144 h; procedure, shortened: as §1
Human betaherpesvirus 5 [4] = experiment: Antiviral activity against Human cytomegalovirus T3184 expressing UL97 kinase L405P mutant gene infected in human foreskin fibroblast measured 6 days post infection by SEAP reporter gene assay; settings: Human betaherpesvirus 5, T3184, 144 h
Human betaherpesvirus 5 [5] = experiment: Antiviral activity against Human cytomegalovirus T3252 expressing UL97 kinase A594V mutant gene infected in human foreskin fibroblast measured 6 days post infection by SEAP reporter gene assay; assay type: functional, organism-based; settings: Human betaherpesvirus 5, T3252, 144 h
Procedure, shortened: (§2)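 Confluent HFF (2 × 10⁵ cells/well) infected with cell-free recombinant AD169-derived SEAP-reporter CMV at MOI 0.02 for 1.5 h. Inoculum then replaced with medium holding serial 2-fold ganciclovir dilutions, top concentration 4 to 32 μM. Supernatant SEAP read by chemiluminescent substrate at day 6. EC₅₀ is the concentration giving 50% SEAP reduction, reported as mean and SD of ≥7 determinations over ≥4 setup dates.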

Human betaherpesvirus 5 [6] = experiment: Antiviral activity against Human cytomegalovirus T3257 expressing UL97 kinase V466M mutant gene infected in human foreskin fibroblast measured 6 days post infection by SEAP reporter gene assay; settings: Human betaherpesvirus 5, T3257, 144 h
Human betaherpesvirus 5 [7] = experiment: Antiviral activity against Human cytomegalovirus T3346 expressing UL97 kinase M460T mutant gene infected in human foreskin fibroblast measured 6 days post infection by SEAP reporter gene assay; assay type: functional, organism-based; settings: Human betaherpesvirus 5, T3346, 144 h; procedure, shortened: as §2
Human betaherpesvirus 5 [8] = experiment: Antiviral activity against Human cytomegalovirus T3329 expressing UL97 kinase C603W mutant gene infected in human foreskin fibroblast measured 6 days post infection by SEAP reporter gene assay; settings: Human betaherpesvirus 5, T3329, 144 h
Human betaherpesvirus 5 [9] = experiment: Antiviral activity against Human cytomegalovirus T2255 expressing UL97 kinase A594V mutant gene infected in human foreskin fibroblast measured 6 days post infection by SEAP reporter gene assay; assay type: functional, organism-based; settings: Human betaherpesvirus 5, T2255, 144 h; procedure, shortened: as §2
Human betaherpesvirus 5 [10] = experiment: Antiviral activity against Human cytomegalovirus T3326 harboring Frt motif upstream of UL97 kinase N68D L126Q I244V mutant gene infected in human foreskin fibroblast measured 6 days post infection by SEAP reporter gene assay; settings: Human betaherpesvirus 5, T3326, 144 h
Human betaherpesvirus 5 [11] = experiment: Antiviral activity against Human cytomegalovirus T3146 expressing UL97 kinase K599R mutant gene infected in human foreskin fibroblast measured 6 days post infection by SEAP reporter gene assay; settings: Human betaherpesvirus 5, T3146, 144 h
Human betaherpesvirus 5 [12] = experiment: Antiviral activity against Human cytomegalovirus T3331 expressing UL97 kinase C603R mutant gene infected in human foreskin fibroblast measured 6 days post infection by SEAP reporter gene assay; assay type: functional, organism-based; settings: Human betaherpesvirus 5, T3331, 144 h; procedure, shortened: as §2
Human betaherpesvirus 5 [13] = experiment: Antiviral activity against Human cytomegalovirus T3240 expressing UL97 kinase N510S mutant gene infected in human foreskin fibroblast measured 6 days post infection by SEAP reporter gene assay; assay type: functional, organism-based; settings: Human betaherpesvirus 5, T3240, 144 h; procedure, shortened: as §1
Human betaherpesvirus 5 [14] = experiment: Antiviral activity against Human cytomegalovirus T2233 expressing UL97 kinase H587Y mutant gene infected in human foreskin fibroblast measured 6 days post infection by SEAP reporter gene assay; settings: Human betaherpesvirus 5, T2233, 144 h
Human betaherpesvirus 5 [15] = experiment: Antiviral activity against Human cytomegalovirus T3327 expressing UL97 kinase C603S mutant gene infected in human foreskin fibroblast measured 6 days post infection by SEAP reporter gene assay; assay type: functional, organism-based; settings: Human betaherpesvirus 5, T3327, 144 h; procedure, shortened: as §2
Human betaherpesvirus 5 [16] = experiment: Antiviral activity against Human cytomegalovirus T3253 expressing UL97 kinase K599R mutant gene infected in human foreskin fibroblast measured 6 days post infection by SEAP reporter gene assay; settings: Human betaherpesvirus 5, T3253, 144 h
Human betaherpesvirus 5 [17] = experiment: Antiviral activity against Human cytomegalovirus T3244 expressing UL97 kinase A588V mutant gene infected in human foreskin fibroblast measured 6 days post infection by SEAP reporter gene assay; settings: Human betaherpesvirus 5, T3244, 144 h
Human betaherpesvirus 5 [18] = experiment: Antiviral activity against Human cytomegalovirus T2924 expressing UL97 kinase H469Y mutant gene infected in human foreskin fibroblast measured 6 days post infection by SEAP reporter gene assay; assay type: functional, organism-based; settings: Human betaherpesvirus 5, T2924, 144 h; procedure, shortened: as §2
Human betaherpesvirus 5 [19] = experiment: Antiviral activity against Human cytomegalovirus T3130 expressing UL97 kinase V665I mutant gene infected in human foreskin fibroblast measured 6 days post infection by SEAP reporter gene assay; settings: Human betaherpesvirus 5, T3130, 144 h
Human betaherpesvirus 5 [20] = experiment: Antiviral activity against Human cytomegalovirus T3136 expressing UL97 kinase H469Y mutant gene infected in human foreskin fibroblast measured 6 days post infection by SEAP reporter gene assay; assay type: functional, organism-based; settings: Human betaherpesvirus 5, T3136, 144 h; procedure, shortened: as §1
Human betaherpesvirus 5 [21] = experiment: Antiviral activity against Human cytomegalovirus T3215 expressing UL97 kinase A478V mutant gene infected in human foreskin fibroblast measured 6 days post infection by SEAP reporter gene assay; settings: Human betaherpesvirus 5, T3215, 144 h
Human betaherpesvirus 5 [22] = experiment: Antiviral activity against Human cytomegalovirus T3258 expressing UL97 kinase A594E mutant gene infected in human foreskin fibroblast measured 6 days post infection by SEAP reporter gene assay; settings: Human betaherpesvirus 5, T3258, 144 h
Human betaherpesvirus 5 [23] = experiment: Antiviral activity against Human cytomegalovirus T3261 harboring Frt motif upstream of UL97 kinase infected in human foreskin fibroblast measured 6 days post infection by SEAP reporter gene assay; settings: Human betaherpesvirus 5, T3261, 144 h
Human betaherpesvirus 5 [24] = experiment: Antiviral activity against Human cytomegalovirus T2258 expressing UL97 kinase C592G mutant gene infected in human foreskin fibroblast measured 6 days post infection by SEAP reporter gene assay; assay type: functional, organism-based; settings: Human betaherpesvirus 5, T2258, 144 h; procedure, shortened: as §2
Human betaherpesvirus 5 [25] = experiment: Antiviral activity against Human cytomegalovirus T3185 harboring Frt motif upstream of UL97 gene and expressing UL97 kinase H587Y mutant gene infected in human foreskin fibroblast measured 6 days post infection by SEAP reporter gene assay; settings: Human betaherpesvirus 5, T3185, 144 h
Human betaherpesvirus 5 [26] = experiment: Antiviral activity against Human cytomegalovirus T2259 expressing UL97 kinase M460V mutant gene infected in human foreskin fibroblast measured 6 days post infection by SEAP reporter gene assay; assay type: functional, organism-based; settings: Human betaherpesvirus 5, T2259, 144 h; procedure, shortened: as §2
Human betaherpesvirus 5 [27] = experiment: Antiviral activity against Human cytomegalovirus T3216 expressing UL97 kinase A588V mutant gene infected in human foreskin fibroblast measured 6 days post infection by SEAP reporter gene assay; settings: Human betaherpesvirus 5, T3216, 144 h
Human betaherpesvirus 5 [28] = experiment: Antiviral activity against Human cytomegalovirus T3041 expressing UL97 kinase L600I mutant gene infected in human foreskin fibroblast measured 6 days post infection by SEAP reporter gene assay; assay type: functional, organism-based; settings: Human betaherpesvirus 5, T3041, 144 h; procedure, shortened: as §2
Human betaherpesvirus 5 [29] = experiment: Antiviral activity against Human cytomegalovirus T3239 expressing UL97 kinase V665I mutant gene infected in human foreskin fibroblast measured 6 days post infection by SEAP reporter gene assay; settings: Human betaherpesvirus 5, T3239, 144 h
Human betaherpesvirus 5 [30] = experiment: Antiviral activity against Human cytomegalovirus T3099 expressing UL97 kinase H587Y mutant gene infected in human foreskin fibroblast measured 6 days post infection by SEAP reporter gene assay; settings: Human betaherpesvirus 5, T3099, 144 h
Human betaherpesvirus 5 [31] = experiment: Antiviral activity against Human cytomegalovirus T2211 expressing UL97 kinase H587Y mutant gene infected in human foreskin fibroblast measured 6 days post infection by SEAP reporter gene assay; settings: Human betaherpesvirus 5, T2211, 144 h
Human betaherpesvirus 5 [32] = experiment: Antiviral activity against Human cytomegalovirus T2789 expressing UL97 kinase L405P mutant gene infected in human foreskin fibroblast measured 6 days post infection by SEAP reporter gene assay; settings: Human betaherpesvirus 5, T2789, 144 h
Human betaherpesvirus 5 [33] = experiment: Antiviral activity against Human cytomegalovirus T3243 expressing UL97 kinase T659I mutant gene infected in human foreskin fibroblast measured 6 days post infection by SEAP reporter gene assay; assay type: functional, organism-based; settings: Human betaherpesvirus 5, T3243, 144 h; procedure, shortened: as §1
Human betaherpesvirus 5 [34] = experiment: Antiviral activity against Human cytomegalovirus T3135 expressing UL97 kinase H587Y mutant gene infected in human foreskin fibroblast measured 6 days post infection by SEAP reporter gene assay; settings: Human betaherpesvirus 5, T3135, 144 h

How did the EC50 (Human betaherpesvirus 5 [1]) turn out when `Nc1nc2c(ncn2COC(CO)CO)c(=O)[nH]1` [GANCICLOVIR] was run?
Its EC50 is 1130 nM.

And the EC50 (Human betaherpesvirus 5 [2])?
The EC50 was 770 nM.

What about the EC50 (Human betaherpesvirus 5 [3]) of the same molecule?
Its EC50 is 3000 nM.

What about the EC50 (Human betaherpesvirus 5 [4]) of the same molecule?
Its EC50 is 2760 nM.

What about the EC50 (Human betaherpesvirus 5 [5]) of the same molecule?
The EC50 was 8480 nM.

What about the EC50 (Human betaherpesvirus 5 [6]) of the same molecule?
The EC50 was 1240 nM.

What about the EC50 (Human betaherpesvirus 5 [7]) of the same molecule?
The EC50 was 9240 nM.

And the EC50 (Human betaherpesvirus 5 [8])?
The EC50 was 7810 nM.

What about the EC50 (Human betaherpesvirus 5 [9]) of the same molecule?
The EC50 was 9240 nM.

What about the EC50 (Human betaherpesvirus 5 [10]) of the same molecule?
The EC50 was 1090 nM.

What about the EC50 (Human betaherpesvirus 5 [11]) of the same molecule?
The EC50 was 940 nM.

And the EC50 (Human betaherpesvirus 5 [12])?
The EC50 was 8180 nM.

What about the EC50 (Human betaherpesvirus 5 [13]) of the same molecule?
Its EC50 is 1140 nM.

What about the EC50 (Human betaherpesvirus 5 [14]) of the same molecule?
Its EC50 is 1110 nM.

What about the EC50 (Human betaherpesvirus 5 [15]) of the same molecule?
The EC50 was 1850 nM.

What about the EC50 (Human betaherpesvirus 5 [16]) of the same molecule?
The EC50 was 1230 nM.

What about the EC50 (Human betaherpesvirus 5 [17]) of the same molecule?
Its EC50 is 990 nM.

What about the EC50 (Human betaherpesvirus 5 [18]) of the same molecule?
Its EC50 is 1330 nM.

What about the EC50 (Human betaherpesvirus 5 [19]) of the same molecule?
The EC50 was 1220 nM.

And the EC50 (Human betaherpesvirus 5 [20])?
Its EC50 is 1050 nM.

And the EC50 (Human betaherpesvirus 5 [21])?
Its EC50 is 950 nM.

And the EC50 (Human betaherpesvirus 5 [22])?
Its EC50 is 2980 nM.

And the EC50 (Human betaherpesvirus 5 [23])?
Its EC50 is 990 nM.

And the EC50 (Human betaherpesvirus 5 [24])?
Its EC50 is 3360 nM.

And the EC50 (Human betaherpesvirus 5 [25])?
Its EC50 is 960 nM.

What about the EC50 (Human betaherpesvirus 5 [26]) of the same molecule?
The EC50 was 8520 nM.

And the EC50 (Human betaherpesvirus 5 [27])?
Its EC50 is 1230 nM.

And the EC50 (Human betaherpesvirus 5 [28])?
The EC50 was 1500 nM.

And the EC50 (Human betaherpesvirus 5 [29])?
Its EC50 is 1060 nM.

And the EC50 (Human betaherpesvirus 5 [30])?
Its EC50 is 1020 nM.

And the EC50 (Human betaherpesvirus 5 [31])?
Its EC50 is 1100 nM.

And the EC50 (Human betaherpesvirus 5 [32])?
The EC50 was 3020 nM.

And the EC50 (Human betaherpesvirus 5 [33])?
Its EC50 is 1260 nM.

And the EC50 (Human betaherpesvirus 5 [34])?
The EC50 was 1000 nM.
